# Experimental data published in PubChem BioAssay AID504490 (NMMLSC, 2011).
# Hit rate of the full screen: of about 340,000 compounds, about 1,100 (0.32%) were called active.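 Rule for the calls: active = inhibition above a set limit, near 3 SD of compounds lacking own fluorescence (cut at about 54% in these data); inactive = the rest.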 The entries come from a sample that favours actives as a whole.
# Tested on: beta-arrestin 1 C-terminal peptide binding to AP2 beta2-adaptin appendage (human)
# Assay: blockers of arrestin peptide association with AP2 adaptin – biochemical, GPCR trafficking, flow cytometry, primary screen (AID 504490);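 note: plate controls were DMSO wells for no effect and 5 µM unlabelled arrestin peptide for full effect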
# Details: FITC-arrestin peptide / GST-AP2 beads, at 10 µM, hits give high values, AP2 beta2 appendage carries R879A mutation
# Procedure, shortened: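 System: GST-AP2 R879A bound to glutathione beads, E. coli-expressed. Also added: 50 nM FITC-arrestin peptide. Schedule: compound with beads 12 min RT, then probe 1 h RT. Signal: bead flow cytometry, FITC channel. Read-out basis: percent response.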
row,SMILES,inhibition
1,NC(=O)c1ccc(Nc2ccc3c(c2)CCC3)c([N+](=O)[O-])c1,38.4% (inactive)
2,Cn1cc(CCC(=O)N2CCCC(C(=O)c3ccc(C(C)(C)C)cc3)C2)cn1 (stereo not drawn),5.89% (inactive)
3,O=C(COc1ccc(F)cc1Br)NCC1COc2ccccc2O1 (stereo not drawn),0.24% (inactive)
4,CN(C)c1ccc(NC(=O)c2ccncc2)c2ccccc12,57.2% (active)
5,CC(C)C[C@H](NC(=O)N1CCn2c1nc1ccccc12)C(=O)NC1CC1,60.8% (active)
6,Cc1ccc(C)c(NC(=S)NNC(=S)Nc2ccc(C(C)C)cc2)c1,60.6% (active)
7,NS(=O)(=O)c1ccc2nc(NC(=O)CS(=O)(=O)c3ccc(F)cc3)sc2c1,3.77% (inactive)
8,C/C(=N\Nc1ccc([N+](=O)[O-])cc1)c1ccc(-n2nncc2C(C)(C)C)cc1,93.7% (active)
9,CN(C(=O)COC(=O)c1cc(=O)[nH]c2ccccc12)C1CCCCC1,54.7% (active)
10,O=C(C1CCC1)N1CCN(c2ccccc2)CC1,4.58% (inactive)
11,COC(=O)C1=C(C)N(C)C(C)=C(C(=O)OC)C1c1cccc(Br)c1,-3.12% (inactive)
12,COc1cccc(-n2c(SCC(=O)c3c[nH]c4ccccc34)nc3ccccc3c2=O)c1,105% (active)
13,O=C(c1ccc(Cl)s1)N(Cc1nnc(-c2ccccc2Cl)o1)C1CC1,-9.93% (inactive)
14,COc1ccc(NC(=O)c2sc(N3CCOCC3)nc2-c2ccccc2)c(OC)c1,18.7% (inactive)
15,Cc1cccn2c(=O)c(/C=C(\C#N)S(=O)(=O)c3ccc(Cl)cc3)c(N3CCC(C(N)=O)CC3)nc12,3.53% (inactive)
16,COCC(C)OC(=O)c1c(N)n(CCCN2CCOCC2)c2nc3ccccc3nc12 (stereo not drawn),-8.22% (inactive)
17,OCCN1CCOCCOCCN(CCO)CCN(CCO)CC1,-4.2% (inactive)
18,CCC1(C(=O)c2ccccc2)C(c2cccc([N+](=O)[O-])c2)C1(C(=O)OC)C(=O)OC (stereo not drawn),-3.23% (inactive)
19,CCCn1c(O)c(CN2CCCC(C)C2)c(C)c(C#N)c1=O (stereo not drawn),11.7% (inactive)
20,COc1ccc(S(=O)(=O)Nc2cccc3c2O[C@H](CN(C)S(=O)(=O)c2ccc(OC)cc2)[C@@H](C)CN([C@H](C)CO)C3=O)cc1,-15.4% (inactive)
21,Cc1ccc2[nH]cc(CCNC(=O)c3ccc([N+](=O)[O-])cc3)c2c1,5.19% (inactive)
22,C[C@@H]1CC[C@@]2(OC1)O[C@H]1C[C@H]3[C@@H]4CC=C5C[C@@H](O)[C@H](O)C[C@]5(C)C4CC[C@]3(C)[C@H]1[C@@H]2C (stereo partly drawn),26.8% (inactive)
23,O=c1[nH]c2ccccc2n2c(-c3ccccc3)nnc12,55.3% (active)
24,CC(=O)N(C1=C(Cl)C(=O)c2ccccc2C1=O)c1ccc(C(=O)O)cc1,64.7% (active)

row,SMILES,inhibition
1,Cc1cc(/C=C2\SC(=Nc3ccc(N4CCOCC4)cc3)N(C)C2=O)c(C)n1-c1cccnc1,-3.18% (inactive)
2,Cc1ccc(C2(C)NC(=O)N(CC(=O)Nc3ccccc3C(=O)N3CCCCC3)C2=O)cc1 (stereo not drawn),56.8% (active)
3,O=C(O)c1ccccc1NC(=S)NC(NC(=O)c1ccccc1[N+](=O)[O-])C(Cl)(Cl)Cl (stereo not drawn),0.7% (inactive)
4,NS(=O)(=O)c1ccc2nc(NC(=O)C3=COCCO3)sc2c1,58.1% (active)
5,CCC(CC)c1nnc(NC(=O)c2nn(C)c(=O)c3ccccc23)s1,-0.4% (inactive)
6,O=C(NCCN1CCOC1=O)C1CCC(=O)N(CCc2ccc(Cl)cc2)C1 (stereo not drawn),-10.1% (inactive)
7,CC(=O)Nc1ccc(S(=O)(=O)N2CCN(C(=O)c3ccccc3F)CC2)cc1,-16.7% (inactive)
8,O=c1[nH]n2c(-c3ccccc3)nc(O)c2c2ccccc12,-0.17% (inactive)
9,Cc1cc(/C=C2\SC(=O)N(C)C2=O)c(C)n1-c1cccc(C(=O)O)c1,54.7% (active)
10,Cc1ccc(S(=O)(=O)N2CCN(C(=O)Cn3c(=O)cnc4ccccc43)CC2)c(C)c1,-13.3% (inactive)
11,COc1ccc(C(C)(C)C)cc1NC(=O)CCN1C(=O)C2CCCCC2C1=O (stereo not drawn),4.94% (inactive)
12,CCC(C)NC(=O)c1nn(C)c(=O)c2ccccc12 (stereo not drawn),-22% (inactive)
13,CCOC(=O)N1CCN(C(=O)Cc2ccc(-n3c(=S)[nH]c4ccccc4c3=O)cc2)CC1,-0.7% (inactive)
14,COc1cccc(C(=O)n2ccc(-c3cccs3)n2)c1,4.99% (inactive)
15,O=C(NCCc1ccccn1)c1cc(-c2ccc(Cl)cc2)nc2ccccc12,13.5% (inactive)
16,COC(=O)C1=C(C(=O)OC)C2(OC1c1ccc(Br)cc1)C(=O)c1ccccc1C2=O (stereo not drawn),7.98% (inactive)
17,CC(C)c1ccc(NC(=S)NC2CC3C=CC2C3)cc1 (stereo not drawn),-12.9% (inactive)
18,CC(Oc1ccccc1)C(=O)Nc1c2c(nn1-c1ccccc1)CS(=O)C2 (stereo not drawn),4.67% (inactive)
19,O=C(CNC(=O)c1ccc(Br)o1)Nc1ccccc1,7.78% (inactive)
20,CC(C)(C)c1cnnn1-c1ccc([N+](=O)[O-])cc1,-1.38% (inactive)
21,CC(=O)c1cccc(OCC(=O)OCC(=O)Nc2cc(S(=O)(=O)N3CCCCC3)ccc2C)c1,38.5% (inactive)
22,CC(=O)Nc1ccc(NC(=O)CSC2=NS(=O)(=O)c3ccccc3N2)cc1,22% (inactive)
23,COc1ccc(CCNc2ncnc3c2nnn3Cc2ccccc2)cc1,56% (active)
24,Cc1ccc(C)c(Cn2cnc3c(oc4ccccc43)c2=O)c1,29.7% (inactive)

row,SMILES,inhibition
1,Cc1csc(NC(=O)C2=COCCO2)n1,17.8% (inactive)
2,Cc1cccc(Nc2ccccc2C(=O)NCc2ccco2)c1C,99.8% (active)
3,Cc1cccc(C(=O)OC(C)CN2CCCC2)c1 (stereo not drawn),14.8% (inactive)
4,C/C(Cl)=C\Cn1c(Nc2cccc(C)c2)nc2c1c(=O)n(C)c(=O)n2C,-6.48% (inactive)
5,Cc1ccc(CC2C(=O)N(c3ccc(F)cc3)C(=O)C2C)cc1 (stereo not drawn),-10.9% (inactive)
6,Brc1ccccc1C1N=C(c2ccccc2)NO1 (stereo not drawn),-3.82% (inactive)
7,Cn1c(=O)c2c(nc(N/N=C/c3cccs3)n2Cc2ccc(Br)cc2)n(C)c1=O,70.5% (active)
8,Cc1noc(C)c1CSc1nnc2ccc3ccccc3n12,-1.44% (inactive)
9,N#CCSc1nn(-c2ccc(F)cc2)c(=S)s1,1.03% (inactive)
10,O=C(Nc1nc(-c2ccco2)c(-c2ccco2)s1)c1ccco1,8.21% (inactive)
11,CC(=O)N1C(=O)/C(=C2\SC(=S)N(NC(=O)c3ccc(O)cc3)C2=O)c2ccccc21,7.23% (inactive)
12,CCCCNC(=O)C1CCCN(S(=O)(=O)c2ccc(S(=O)(=O)NCC(C)C)cc2)C1 (stereo not drawn),4.41% (inactive)
13,Cn1c(N)c(C(=O)COC(=O)c2ccc3ccccc3c2)c(=O)n(C)c1=O,7.54% (inactive)
14,COC(=O)c1cc(NC(=O)c2nn(C)c(=O)c3ccccc23)cc(C(=O)OC)c1,66.5% (active)
15,C=C1c2cccc(OC)c2O[C@H](C(=O)OCC)[C@@H]1CCCCCC,-3.22% (inactive)
16,CCC(C(=O)OC)n1cnc2scc(-c3ccc(C)cc3)c2c1=O (stereo not drawn),-1.08% (inactive)
17,c1ccc(CC2CCN(c3nc4ccccc4n4cnnc34)CC2)cc1,-7.81% (inactive)
18,COc1cc(Cl)ccc1OCc1cc(C(=O)N(C)CCc2c(C)n[nH]c2C)no1,-14.3% (inactive)
19,COCCNC(=O)Nc1ccc2nc(-c3ccco3)c(-c3ccco3)nc2c1,68% (active)
20,NS(=O)(=O)c1ccc(CNC(=O)c2cccc(Oc3ccccc3)c2)cc1,10.4% (inactive)
21,COc1cc2c(cc1OC)C(c1ccccc1Br)NC(=O)C2 (stereo not drawn),-7.73% (inactive)
22,Cn1ccsc1=NC(=O)c1cc(S(=O)(=O)N2CCOCC2)ccc1Cl,-5.18% (inactive)
23,CCc1ccccc1N(CC(=O)NCC1CCCO1)C(=O)CCC(=O)Nc1nccs1 (stereo not drawn),-16.6% (inactive)
24,CCOc1ccccc1Nc1ccc(C(=O)O)cc1[N+](=O)[O-],35.8% (inactive)

row,SMILES,inhibition
1,CCc1cccc2c(C=C(C#N)C#N)cn(CC(=O)N3CCCCC3)c12,9.35% (inactive)
2,CCN(CC)Cc1c(C(=O)N/N=C/c2cccc(OCc3ccc(F)cc3)c2)nnn1-c1nonc1N,-0.16% (inactive)
3,Cc1c(C(=O)NNC(=O)c2ccncc2)oc2ccccc12,-2.61% (inactive)
4,O=S(=O)(/N=C(/Nc1ccccn1)c1ccccc1)c1ccc(Cl)cc1,2.67% (inactive)
5,S=C(Nc1cccnc1)Nc1ccccn1,3.47% (inactive)
6,Oc1ccc(C2Nc3cccc4cccc(c34)N2)cc1,56.2% (active)
7,Cc1ccc(S(=O)(=O)N2CCCCC2)cc1NC(=O)CCNC(=O)c1ccccc1,2.03% (inactive)
8,Cc1cccc(NC(=S)NC(=O)c2ccc(Br)o2)c1,61.8% (active)
9,Cc1ccc(C(=O)CN2C(=O)NC3(CCOc4ccccc43)C2=O)s1 (stereo not drawn),-5.1% (inactive)
10,COc1cccc(CN2CCNC(=O)C2CC(=O)N(C)CCc2ccccn2)c1 (stereo not drawn),-2.95% (inactive)
11,Cc1ccc(S(=O)(=O)/N=C(/Nc2ccccn2)c2ccc(Cl)cc2)cc1,70.7% (active)
12,C=CCOc1c(CNn2cn[nH]c2=S)cccc1OC,0.65% (inactive)
13,O=C(NCCc1ccc(Cl)cc1)C1CC(=O)N(C2CCCCC2)C1 (stereo not drawn),6.36% (inactive)
14,Cc1cc(/C=C2/SC(=O)N(CC(=O)N3CCCC3)C2=O)c(C)n1C,-9.22% (inactive)
15,Cc1ccc(NC(=O)CN2CCC3(O)CCCCC3C2c2ccc3c(c2)OCO3)c(C)c1 (stereo not drawn),1.75% (inactive)
16,O=C(NNc1cc(Cl)cc(Cl)c1)c1c(F)cccc1Cl,-11.9% (inactive)
17,C=CCO/N=C(\C)c1c(O)c(C)c(-c2ccccc2)n(-c2ccccc2)c1=O,32.4% (inactive)
18,O=C(C1CCCN1S(=O)(=O)c1ccc(Br)cc1)N1CCOCC1 (stereo not drawn),-2.49% (inactive)
19,CC(C)(Oc1ccc(Cl)cc1)C(=O)OCC(=O)NCCc1ccc(S(N)(=O)=O)cc1,19% (inactive)
20,CN(C(=O)c1cccc([N+](=O)[O-])c1)c1ccccc1C(=O)NCc1ccccc1,-22.1% (inactive)
21,COCCNC(=O)c1snc2ccc(Cl)cc12,2.57% (inactive)
